pIC50: −log10 of the molar value. Active and inactive are the calls of the source. The rule behind the calls is not given here.
Tests used:
Mus musculus [1] = organism: Mus musculus; assay: Reduction in body weight in Y5 receptor knock-out diet-induced obese C57BL/6J mouse; assay type: functional, organism-based
Rattus norvegicus [2] = assay: Suppression of Y5 agonist bovine pancreatic peptide-induced food intake in Sprague-Dawley rat at 1 mg/kg, po treated 1 hr before peptide administration measured after 2 hrs; assay type: functional
How it was run: (§1)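 bPP (5 µg) given ICV to SD rats in 10 µL of 10 mM PBS containing 0.05% BSA. Compound suspended in 0.5% methylcellulose in distilled water and given orally (5 mL/kg) 1 h before bPP. Cumulative food intake recorded over 0–2 h; n = 7 or more. MED is the lowest dose with a statistically significant reduction versus vehicle (P < 0.05 or P < 0.01).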

Rattus norvegicus [3] = assay: Suppression of Y5 agonist bovine pancreatic peptide-induced food intake in Sprague-Dawley rat at 3 mg/kg, po treated 1 hr before peptide administration measured after 2 hrs; assay type: functional; how it was run: as §1
Brain = assay: Drug level in Sprague-Dawley rat brain at 10 mg/kg, po after 2 hrs; assay type: ADME, organism-based; design: dose 10 mg/kg, route oral; details: in vivo
How it was run: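 SD rats dosed orally at 10 mg/kg. Brain concentration measured 2 h after dosing and expressed as nmol/g.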

Rattus norvegicus [4] = assay: Suppression of Y5 agonist bovine pancreatic peptide-induced food intake in po dosed Sprague-Dawley rat assessed as minimum effective dose treated 1 hr before peptide administration measured after 2 hrs; assay type: functional; how it was run: as §1
[5] = Oral bioavailability in Sprague-Dawley rat at 10 mg/kg; assay type: ADME, organism-based; details: in vivo
How it was run: (§2)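 Sprague-Dawley rats (n = 2) given 3 mpk iv and 10 mpk po. Plasma sampled at 5 min, 1 h and 4 h after iv dosing and at 0.5 h, 1 h and 2 h after po dosing. F, CL_tot, AUC and other PK parameters calculated by the trapezoidal method.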

[6] = Ratio of drug level in brain to plasma in Sprague-Dawley rat at 3 mg/kg, iv after 10 mins; assay type: ADME, organism-based; design: dose 3 mg/kg, route intravenous
How it was run: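 Rats (n = 2) dosed iv at 3 mpk. Brain and plasma concentrations taken 10 min after dosing, and brain penetration expressed as the brain/plasma ratio.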

[7] = AUC in Sprague-Dawley rat at 10 mg/kg, po and 3 mg/kg, iv; assay type: ADME, organism-based; details: plasma; how it was run: as §2
Mus musculus [8] = assay: Reduction in body weight in diet-induced obese C57BL/6J mouse at 30 mg/kg, po after 13 days; assay type: functional, organism-based; design: dose 30 mg/kg
Mus musculus [9] = assay: Reduction in cumulative food intake in diet-induced obese C57BL/6J mouse at 30 mg/kg, po after 13 days relative to control; assay type: functional; design: scale not given: the % may be the effect or the level left
[10] = Total clearance in Sprague-Dawley rat at 10 mg/kg, po and 3 mg/kg, iv; assay type: ADME, organism-based; details: in vivo; how it was run: as §2
[11] = target: T1, Neuropeptide Y receptor type 5 (Homo sapiens, UniProt Q15761); assay: Binding affinity to human neuropeptide Y5 receptor
T1 sequence (Q15761 whole entry): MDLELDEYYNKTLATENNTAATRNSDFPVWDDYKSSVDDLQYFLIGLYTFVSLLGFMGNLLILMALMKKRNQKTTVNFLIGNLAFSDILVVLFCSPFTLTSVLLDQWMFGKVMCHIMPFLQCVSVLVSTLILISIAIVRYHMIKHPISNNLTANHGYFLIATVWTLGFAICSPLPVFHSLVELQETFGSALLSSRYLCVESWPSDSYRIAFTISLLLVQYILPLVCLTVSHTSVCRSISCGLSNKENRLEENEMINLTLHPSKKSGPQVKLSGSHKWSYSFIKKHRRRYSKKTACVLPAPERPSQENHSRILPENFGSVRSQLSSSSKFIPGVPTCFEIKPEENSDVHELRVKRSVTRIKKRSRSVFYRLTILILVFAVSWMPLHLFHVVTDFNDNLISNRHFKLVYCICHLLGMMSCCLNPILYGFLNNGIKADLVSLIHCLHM

Rattus norvegicus [12] = assay: Suppression of Y5 agonist bovine pancreatic peptide-induced food intake in Sprague-Dawley rat at 10 mg/kg, po treated 1 hr before peptide administration measured after 2 hrs; assay type: functional; how it was run: as §1
[13] = Lipophilicity, calculated log D at pH 7.4
[14] = Tmax in Sprague-Dawley rat at 10 mg/kg, po and 3 mg/kg, iv; assay type: ADME, organism-based; details: in vivo; how it was run: as §2
[15] = Cmax in Sprague-Dawley rat at 10 mg/kg, po and 3 mg/kg, iv; assay type: ADME, organism-based; details: in vivo; how it was run: as §2
Mus musculus [16] = assay: Reduction in body weight in diet-induced obese C57BL/6J mouse at 100 mg/kg, po; assay type: functional, organism-based; design: dose 100 mg/kg

| Compound | MED (Rattus norvegicus [4]) [mg/kg] | pIC50 [11] | other results |
| --- | --- | --- | --- |
| CCS(=O)(=O)N1CC2(CCN(C(=O)Nc3cn(-c4ccccc4)cn3)CC2)c2ccccc21 | 3 | 8.47 | Activity (Mus musculus [1]): inactive; inhibition in vivo at 1 mg/kg (Rattus norvegicus [2]): 34%; inhibition in vivo at 3 mg/kg (Rattus norvegicus [3]): 45%; Drug uptake (Brain): 0.64 nmol/g; Activity (Rattus norvegicus [4]): Dose-dependent effect; bioavailability [5]: 37%; Kp at 10 min [6]: 0.22; AUC [7]: 58.9 µM·h; Activity (Mus musculus [8]): Active; Activity (Mus musculus [9]): 8.8%; clearance [10]: 2.5 mL/min/kg; inhibition in vivo at 10 mg/kg (Rattus norvegicus [12]): 57% |
| CS(=O)(=O)N1CC2(CCN(C(=O)Nc3nnc(-c4ccccc4)s3)CC2)c2ccccc21 | – | 8.47 | – |
| CS(=O)(=O)N1CC2(CCN(C(=O)Nc3cc(-c4ccccc4)no3)CC2)c2ccccc21 | > 30 | 8.89 | logD [13]: 2.53; bioavailability [5]: 23%; Kp at 10 min [6]: 0.22 |
| CS(=O)(=O)N1CC2(CCN(C(=O)Nc3nc4cc(Cl)ccc4o3)CC2)c2ccccc21 | – | 8.30 | – |
| CS(=O)(=O)N1CC2(CCN(C(=O)Nc3ccc(-c4cccnc4)cc3)CC2)c2ccccc21 | 100 | – | Tmax [14]: 1 h; Cmax [15]: 4.7 µM; AUC [7]: 12.7 µM·h; clearance [10]: 13.3 mL/min/kg |
| CCS(=O)(=O)N1CC2(CCN(C(=O)Nc3cn(-c4ccccc4OC)cn3)CC2)c2ccccc21 | > 30 | 8.31 | – |
| CS(=O)(=O)N1CC2(CCN(C(=O)Nc3ccc(Cl)cn3)CC2)c2ccccc21 | – | 8.15 | – |
| CCS(=O)(=O)N1CC2(CCN(C(=O)Nc3cn(-c4ccc(F)cc4)cn3)CC2)c2ccccc21 | > 30 | 8.39 | – |
| CS(=O)(=O)N1CC2(CCN(C(=O)Nc3cn(-c4ccccc4)cn3)CC2)c2ccccc21 | > 30 | 8.62 | logD [13]: 2.15; bioavailability [5]: 27%; Kp at 10 min [6]: 0.1; AUC [7]: 25.3 µM·h; clearance [10]: 3.9 mL/min/kg |
| CS(=O)(=O)N1CC2(CCN(C(=O)Nc3ccc(-c4ccco4)cc3)CC2)c2ccccc21 | – | 8.38 | – |
| CCS(=O)(=O)N1CC2(CCN(C(=O)Nc3cn(-c4cccc(OC)c4)cn3)CC2)c2ccccc21 | 10 | 8.70 | bioavailability [5]: 50.1%; Kp at 10 min [6]: 0.11 |
| CCS(=O)(=O)N1CC2(CCN(C(=O)Nc3cn(-c4ccc(OC)cc4)cn3)CC2)c2ccccc21 | – | 8.49 | – |
| CCS(=O)(=O)N1CC2(CCN(C(=O)Nc3cn(-c4cccc(F)c4)cn3)CC2)c2ccccc21 | 30 | 8.52 | bioavailability [5]: 23%; Kp at 10 min [6]: 0.18 |
| CS(=O)(=O)N1CC2(CCN(C(=O)Nc3ccc(-c4ccccn4)cc3)CC2)c2ccccc21 | > 100 | – | Tmax [14]: 0.25 h; Cmax [15]: 0.6 µM; Kp at 10 min [6]: 0.22; AUC [7]: 1.8 µM·h; clearance [10]: 24.4 mL/min/kg |
| CCS(=O)(=O)N1CC2(CCN(C(=O)Nc3cn(-c4ccccc4F)cn3)CC2)c2ccccc21 | 3 | 8.48 | bioavailability [5]: 23%; Kp at 10 min [6]: 0.25 |
| CS(=O)(=O)N1CC2(CCN(C(=O)Nc3ccc(-n4cccn4)cc3)CC2)c2ccccc21 | – | 8.49 | – |
| CS(=O)(=O)N1CC2(CCN(C(=O)Nc3ccc(-c4nccs4)cc3)CC2)c2ccccc21 | – | 8.62 | – |

| Compound | MED (Rattus norvegicus [4]) [mg/kg] | pIC50 [11] | other results |
| --- | --- | --- | --- |
| CS(=O)(=O)N1CC2(CCN(C(=O)Nc3cnc4ccccc4c3)CC2)c2ccccc21 | – | 8.27 | – |
| CC(=O)c1ccc(NC(=O)N2CCC3(CC2)CN(S(C)(=O)=O)c2ccccc23)cc1 | – | 8.57 | – |
| CS(=O)(=O)N1CC2(CCN(C(=O)Nc3ccc(Cl)nc3)CC2)c2ccccc21 | – | 7.96 | – |
| CS(=O)(=O)N1CC2(CCN(C(=O)Nc3ccc(Oc4ccccc4)cc3)CC2)c2ccccc21 | – | 8.59 | – |
| CS(=O)(=O)N1CC2(CCN(C(=O)Nc3ccc(-n4nccn4)cc3)CC2)c2ccccc21 | – | 7.39 | – |
| CS(=O)(=O)N1CC2(CCN(C(=O)Nc3cccnc3)CC2)c2ccccc21 | – | < 6.00 | – |
| CS(=O)(=O)N1CC2(CCN(C(=O)Nc3ncc(-c4ccccc4)s3)CC2)c2ccccc21 | – | 8.66 | – |
| Cn1ccnc1-c1ccc(NC(=O)N2CCC3(CC2)CN(S(C)(=O)=O)c2ccccc23)cc1 | – | 8.05 | – |
| CS(=O)(=O)N1CC2(CCN(C(=O)Nc3cc(-c4ccccc4)n[nH]3)CC2)c2ccccc21 | > 30 | 8.85 | logD [13]: 3.08; bioavailability [5]: 13%; Kp at 10 min [6]: 0.02 |
| CS(=O)(=O)N1CC2(CCN(C(=O)Nc3cn(-c4cccc(F)c4)cn3)CC2)c2ccccc21 | > 30 | 8.74 | – |
| COc1cccc2sc(NC(=O)N3CCC4(CC3)CN(S(C)(=O)=O)c3ccccc34)nc12 | – | 8.05 | – |
| CS(=O)(=O)N1CC2(CCN(C(=O)Nc3cn(-c4ccccc4F)cn3)CC2)c2ccccc21 | > 30 | 8.41 | – |
| CS(=O)(=O)N1CC2(CCN(C(=O)Nc3ccc4ncccc4c3)CC2)c2ccccc21 | > 30 | 8.60 | logD [13]: 2.74; bioavailability [5]: 24%; Kp at 10 min [6]: 0.03 |
| CS(=O)(=O)N1CC2(CCN(C(=O)Nc3ccc4ccccc4n3)CC2)c2ccccc21 | – | 8.21 | – |
| CS(=O)(=O)N1CC2(CCN(C(=O)Nc3ccc(C(=O)c4ccccc4)cc3)CC2)c2ccccc21 | – | 9.17 | – |
| CS(=O)(=O)N1CC2(CCN(C(=O)Nc3ccc(-c4cscn4)cc3)CC2)c2ccccc21 | – | 8.55 | – |
| CS(=O)(=O)N1CC2(CCN(C(=O)Nc3ccc(-c4ccncc4)cc3)CC2)c2ccccc21 | 10 | – | Tmax [14]: 1 h; Cmax [15]: 5.5 µM; AUC [7]: 10.8 µM·h; Activity (Mus musculus [16]): inactive; clearance [10]: 17.8 mL/min/kg |

— ChEMBL document CHEMBL1154087, “Novel orally active NPY Y5 receptor antagonists: Synthesis and structure-activity relationship of spiroindoline class compounds” (Bioorg Med Chem, 2009)
